In ChEMBL document CHEMBL4219218, “P3-P4 ureas and reverse carbamates as potent HCV NS3 protease inhibitors: Effective transposition of the P4 hydrogen bond donor” (Bioorg Med Chem Lett, 2018):

Experiment: AUC in Sprague-Dawley rat plasma at 15 mg/kg administered intraduodenally as single dose measured at 4 hrs by LC/MS/MS method
Type: ADME, organism-based
Parameters: dose 15 mg/kg, time < 4 hr, route intraduodenal
Conditions: not given
Summary of the method: (§1)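 Single intraduodenal dose of 15 mg/kg to rats, n = 2. Plasma and liver exposure measured over a 4 h period, with a 4 h endpoint.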

SMILES | AUC at 4 h [ng·h/mL]
C=C[C@@H]1C[C@]1(NC(=O)[C@@H]1C[C@@H](Oc2cc(-c3ccccc3)nc3cc(OC)ccc23)CN1C(=O)[C@@H](OC(=O)NC1CCCC1)C(C)(C)C)C(=O)NS(=O)(=O)C1CC1 | 95
C=C[C@@H]1C[C@]1(NC(=O)[C@@H]1C[C@@H](Oc2cc(-c3ccccc3)nc3cc(OC)ccc23)CN1C(=O)[C@H]([C@@H](C)CC)N(C)C(=O)NC(C)(C)C)C(=O)NS(=O)(=O)C1CC1 | 16
C=C[C@@H]1C[C@]1(NC(=O)[C@@H]1C[C@@H](Oc2cc(-c3ccccc3)nc3cc(OC)ccc23)CN1C(=O)[C@@H](OC(=O)NC(C)(C)C)C(C)(C)C)C(=O)NS(=O)(=O)C1CC1 | 82
C=C[C@@H]1C[C@]1(NC(=O)[C@@H]1C[C@@H](Oc2cc(-c3ccccc3)nc3cc(OC)ccc23)CN1C(=O)[C@@H](NC(=O)N(C)C(C)(C)C)C(C)(C)C)C(=O)NS(=O)(=O)C1CC1 | 32

More lines, now with the values ahead:

AUC at 4 h [ng·h/mL] | SMILES
7420 | C=C[C@@H]1C[C@]1(NC(=O)[C@@H]1C[C@@H](Oc2nccc3cc(OC)ccc23)CN1C(=O)[C@@H](NC(=O)OC(C)(C)C)C(C)(C)C)C(=O)NS(=O)(=O)C1CC1
61 | C=C[C@@H]1C[C@]1(NC(=O)[C@@H]1C[C@@H](Oc2cc(-c3ccccc3)nc3cc(OC)ccc23)CN1C(=O)[C@@H](NC(=O)OC(C)(C)C)C(C)(C)C)C(=O)NS(=O)(=O)C1CC1
497 | C=C[C@@H]1C[C@]1(NC(=O)[C@@H]1C[C@@H](Oc2nccc3cc(OC)ccc23)CN1C(=O)[C@@H](NC(=O)NC(C)(C)C)C(C)(C)C)C(=O)NS(=O)(=O)C1CC1
17 | C=C[C@@H]1C[C@]1(NC(=O)[C@@H]1C[C@@H](Oc2cc(-c3ccccc3)nc3cc(OC)ccc23)CN1C(=O)[C@@H](NC(=O)NC(C)(C)C)C(C)(C)C)C(=O)NS(=O)(=O)C1CC1
3280 | C=C[C@@H]1C[C@]1(NC(=O)[C@@H]1C[C@@H](Oc2nccc3cc(OC)ccc23)CN1C(=O)[C@@H](NC(=O)N[C@H](COC)C(C)(C)C)C(C)(C)C)C(=O)NS(=O)(=O)C1CC1
1630 | C=C[C@@H]1C[C@]1(NC(=O)[C@@H]1C[C@@H](Oc2nccc3cc(OC)ccc23)CN1C(=O)[C@@H](NC(=O)N[C@H](C(=O)N1CCN(c2ncccn2)CC1)C(C)(C)C)C(C)(C)C)C(=O)NS(=O)(=O)C1CC1
91 | C=C[C@@H]1C[C@]1(NC(=O)[C@@H]1C[C@@H](Oc2nccc3cc(OC)ccc23)CN1C(=O)[C@@H](NC(=O)N[C@H](C(=O)O)C(C)(C)C)C(C)(C)C)C(=O)NS(=O)(=O)C1CC1
632 | C=C[C@@H]1C[C@]1(NC(=O)[C@@H]1C[C@@H](Oc2nccc3cc(OC)ccc23)CN1C(=O)[C@@H](NC(=O)N[C@H](C(=O)OC(C)(C)C)C(C)(C)C)C(C)(C)C)C(=O)NS(=O)(=O)C1CC1

Experiment: Drug level in Sprague-Dawley rat liver at 15 mg/kg administered intraduodenally as single dose measured at 4 hrs by LC/MS/MS method
Type: ADME, organism-based
Conditions: read-out: Drug uptake
Summary of the method: as §1

SMILES | concentration at 4 h [ng/g]
C=C[C@@H]1C[C@]1(NC(=O)[C@@H]1C[C@@H](Oc2cc(-c3ccccc3)nc3cc(OC)ccc23)CN1C(=O)[C@H]([C@@H](C)CC)N(C)C(=O)NC1CCCC1)C(=O)NS(=O)(=O)C1CC1 | 1240
C=C[C@@H]1C[C@]1(NC(=O)[C@@H]1C[C@@H](Oc2cc(-c3ccccc3)nc3cc(OC)ccc23)CN1C(=O)[C@@H](OC(=O)NC1CCCC1)C(C)(C)C)C(=O)NS(=O)(=O)C1CC1 | 3430
C=C[C@@H]1C[C@]1(NC(=O)[C@@H]1C[C@@H](Oc2cc(-c3ccccc3)nc3cc(OC)ccc23)CN1C(=O)[C@H]([C@@H](C)CC)N(C)C(=O)NC(C)(C)C)C(=O)NS(=O)(=O)C1CC1 | 1780
C=C[C@@H]1C[C@]1(NC(=O)[C@@H]1C[C@@H](Oc2cc(-c3ccccc3)nc3cc(OC)ccc23)CN1C(=O)[C@@H](OC(=O)NC(C)C)C(C)(C)C)C(=O)NS(=O)(=O)C1CC1 | 430
C=C[C@@H]1C[C@]1(NC(=O)[C@@H]1C[C@@H](Oc2cc(-c3ccccc3)nc3cc(OC)ccc23)CN1C(=O)[C@@H](OC(=O)NC(C)(C)C)C(C)(C)C)C(=O)NS(=O)(=O)C1CC1 | 3770
C=C[C@@H]1C[C@]1(NC(=O)[C@@H]1C[C@@H](Oc2cc(-c3ccccc3)nc3cc(OC)ccc23)CN1C(=O)[C@@H](NC(=O)N(C)C(C)(C)C)C(C)(C)C)C(=O)NS(=O)(=O)C1CC1 | 2600

Further lines, results first:

concentration at 4 h [ng/g] | SMILES
64700 | C=C[C@@H]1C[C@]1(NC(=O)[C@@H]1C[C@@H](Oc2nccc3cc(OC)ccc23)CN1C(=O)[C@@H](NC(=O)OC(C)(C)C)C(C)(C)C)C(=O)NS(=O)(=O)C1CC1
7850 | C=C[C@@H]1C[C@]1(NC(=O)[C@@H]1C[C@@H](Oc2cc(-c3ccccc3)nc3cc(OC)ccc23)CN1C(=O)[C@@H](NC(=O)OC(C)(C)C)C(C)(C)C)C(=O)NS(=O)(=O)C1CC1
1110 | C=C[C@@H]1C[C@]1(NC(=O)[C@@H]1C[C@@H](Oc2nccc3cc(OC)ccc23)CN1C(=O)[C@@H](NC(=O)NC(C)(C)C)C(C)(C)C)C(=O)NS(=O)(=O)C1CC1
72 | C=C[C@@H]1C[C@]1(NC(=O)[C@@H]1C[C@@H](Oc2cc(-c3ccccc3)nc3cc(OC)ccc23)CN1C(=O)[C@@H](NC(=O)NC(C)(C)C)C(C)(C)C)C(=O)NS(=O)(=O)C1CC1
838 | C=C[C@@H]1C[C@]1(NC(=O)[C@@H]1C[C@@H](Oc2nccc3cc(OC)ccc23)CN1C(=O)[C@@H](NC(=O)N[C@H](COC)C(C)(C)C)C(C)(C)C)C(=O)NS(=O)(=O)C1CC1
87 | C=C[C@@H]1C[C@]1(NC(=O)[C@@H]1C[C@@H](Oc2nccc3cc(OC)ccc23)CN1C(=O)[C@@H](NC(=O)N[C@H](C(=O)N1CCN(c2ncccn2)CC1)C(C)(C)C)C(C)(C)C)C(=O)NS(=O)(=O)C1CC1
4850 | C=C[C@@H]1C[C@]1(NC(=O)[C@@H]1C[C@@H](Oc2nccc3cc(OC)ccc23)CN1C(=O)[C@@H](NC(=O)N[C@H](C(=O)OC(C)(C)C)C(C)(C)C)C(C)(C)C)C(=O)NS(=O)(=O)C1CC1
